This assay concerns the target CNGA1 (Homo sapiens, UniProt P29973+Q14028). Briefly: cryo-EM structures. In kind it is cell-based. An outline of the steps: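 HEK293 cells co-transfected with human CNGA1/B1 and a GFP marker, then trypsinised and re-plated 48 h later. Whole-cell currents recorded at 100 mV. Pipette: 140 mM KCl, 5 mM EGTA, 10 mM HEPES pH 7.4, 1 mM cGMP. Bath: 140 mM NaCl, 4 mM KCl, 1 mM EGTA, 10 mM HEPES pH 7.4 plus varied test compound. Ki from Hill fit; mean ± SEM, n=5.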

CNGA1, sequence (P29973 141-686): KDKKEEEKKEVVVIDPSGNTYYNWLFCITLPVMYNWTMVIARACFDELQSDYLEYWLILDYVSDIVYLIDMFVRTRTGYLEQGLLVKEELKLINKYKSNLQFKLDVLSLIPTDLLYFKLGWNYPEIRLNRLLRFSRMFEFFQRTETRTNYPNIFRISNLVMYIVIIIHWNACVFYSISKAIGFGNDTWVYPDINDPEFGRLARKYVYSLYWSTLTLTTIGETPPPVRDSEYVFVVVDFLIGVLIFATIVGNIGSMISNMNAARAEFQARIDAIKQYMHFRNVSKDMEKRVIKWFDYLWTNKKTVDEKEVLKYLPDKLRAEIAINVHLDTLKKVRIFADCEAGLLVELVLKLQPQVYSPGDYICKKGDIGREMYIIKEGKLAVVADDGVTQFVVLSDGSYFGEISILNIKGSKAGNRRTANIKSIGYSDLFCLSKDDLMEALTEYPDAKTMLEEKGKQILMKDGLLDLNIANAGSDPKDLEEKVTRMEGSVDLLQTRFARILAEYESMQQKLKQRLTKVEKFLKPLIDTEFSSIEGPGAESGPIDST
CNGA1, sequence (Q14028 456-1251): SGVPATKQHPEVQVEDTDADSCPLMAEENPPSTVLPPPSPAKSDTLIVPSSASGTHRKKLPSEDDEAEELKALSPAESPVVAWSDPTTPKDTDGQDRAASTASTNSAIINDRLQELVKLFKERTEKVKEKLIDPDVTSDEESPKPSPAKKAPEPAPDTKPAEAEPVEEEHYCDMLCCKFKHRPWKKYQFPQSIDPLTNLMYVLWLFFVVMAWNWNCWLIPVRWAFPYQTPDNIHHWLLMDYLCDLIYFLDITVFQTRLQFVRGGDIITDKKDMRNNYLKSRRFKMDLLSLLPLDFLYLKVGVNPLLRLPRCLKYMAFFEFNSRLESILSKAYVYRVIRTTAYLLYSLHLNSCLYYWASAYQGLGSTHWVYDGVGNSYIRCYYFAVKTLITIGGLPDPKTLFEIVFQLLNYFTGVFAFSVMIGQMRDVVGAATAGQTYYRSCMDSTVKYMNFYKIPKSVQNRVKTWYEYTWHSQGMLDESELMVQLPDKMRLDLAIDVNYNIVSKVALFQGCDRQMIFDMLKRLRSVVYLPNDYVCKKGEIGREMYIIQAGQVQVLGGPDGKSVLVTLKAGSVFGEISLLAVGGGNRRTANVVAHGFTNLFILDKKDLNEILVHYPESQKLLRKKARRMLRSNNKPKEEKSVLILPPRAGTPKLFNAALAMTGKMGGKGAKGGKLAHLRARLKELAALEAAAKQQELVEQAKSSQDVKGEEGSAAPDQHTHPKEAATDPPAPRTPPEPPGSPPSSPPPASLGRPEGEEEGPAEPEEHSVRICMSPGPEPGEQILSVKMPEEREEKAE

For orientation: Ki means a measure of affinity in units of concentration, obtained from inhibition or displacement. Read a high Ki as weaker binding. In turn, `COc1ccc([C@H]2Sc3ccccc3N(CCN(C)C)C(=O)[C@H]2OC(C)=O)cc1` [L-cis-Diltiazem] registered a Ki of 3.68 ± 0.13 µM.

For the origin of these results see PMC8738139 (Neuron, 2021).
